Test results from the M2OR odorant receptor database.

Experiments:
Settings in all cases: stereoisomer not certain
[1] = target: OR8K1 (Homo sapiens) (UniProt Q8NGG5)
How it was run: (§1)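 Each receptor–molecule pair is labelled responsive or non-responsive (inactive) according to whether the original authors judged the measured signal statistically different from baseline. The data were taken from the main text and supplementary material of published papers and checked for typos and inconsistencies. Assay methods differed by source, with transient luciferase assays in mammalian cell lines being common.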

[2] = target: OR8K3 (Homo sapiens) (UniProt Q8NH51)
OR8K3 (Homo sapiens), sequence (Q8NH51 whole entry): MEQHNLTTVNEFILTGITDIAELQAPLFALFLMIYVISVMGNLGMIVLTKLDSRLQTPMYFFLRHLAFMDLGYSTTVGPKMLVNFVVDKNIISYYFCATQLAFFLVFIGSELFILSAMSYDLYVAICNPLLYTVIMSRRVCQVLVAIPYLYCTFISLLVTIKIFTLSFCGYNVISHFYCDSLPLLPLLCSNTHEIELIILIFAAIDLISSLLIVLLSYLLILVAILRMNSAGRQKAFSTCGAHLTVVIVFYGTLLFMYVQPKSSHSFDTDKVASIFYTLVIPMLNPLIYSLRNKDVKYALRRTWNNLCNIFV
How it was run: as §1

[3] = target: OR8K5 (Homo sapiens) (UniProt Q8NH50)
OR8K5 (Homo sapiens), sequence (Q8NH50 whole entry): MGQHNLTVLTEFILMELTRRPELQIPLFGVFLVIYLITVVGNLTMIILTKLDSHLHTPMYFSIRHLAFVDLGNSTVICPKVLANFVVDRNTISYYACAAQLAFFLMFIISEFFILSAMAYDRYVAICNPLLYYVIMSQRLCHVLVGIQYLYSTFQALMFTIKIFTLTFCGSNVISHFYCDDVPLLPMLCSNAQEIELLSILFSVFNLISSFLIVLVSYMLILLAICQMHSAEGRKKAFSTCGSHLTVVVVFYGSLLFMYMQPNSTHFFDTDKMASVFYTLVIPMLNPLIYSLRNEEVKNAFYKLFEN
How it was run: as §1

[4] = target: OR8S1 (Homo sapiens) (UniProt Q8NH09)
OR8S1 (Homo sapiens), sequence (Q8NH09 whole entry): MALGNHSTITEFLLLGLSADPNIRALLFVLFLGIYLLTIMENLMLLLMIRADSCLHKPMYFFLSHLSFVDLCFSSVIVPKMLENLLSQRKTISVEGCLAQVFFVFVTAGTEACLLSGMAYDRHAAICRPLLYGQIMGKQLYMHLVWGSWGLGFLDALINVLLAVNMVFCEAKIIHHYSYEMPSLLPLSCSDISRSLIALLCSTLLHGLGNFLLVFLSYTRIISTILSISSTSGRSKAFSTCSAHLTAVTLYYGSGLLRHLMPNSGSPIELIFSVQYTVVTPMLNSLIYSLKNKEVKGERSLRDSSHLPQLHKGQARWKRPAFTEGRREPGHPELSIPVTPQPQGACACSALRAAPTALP
How it was run: as §1

[5] = target: OR8U1 (Homo sapiens) (UniProt Q8NH10)
OR8U1 (Homo sapiens), sequence (Q8NH10 whole entry): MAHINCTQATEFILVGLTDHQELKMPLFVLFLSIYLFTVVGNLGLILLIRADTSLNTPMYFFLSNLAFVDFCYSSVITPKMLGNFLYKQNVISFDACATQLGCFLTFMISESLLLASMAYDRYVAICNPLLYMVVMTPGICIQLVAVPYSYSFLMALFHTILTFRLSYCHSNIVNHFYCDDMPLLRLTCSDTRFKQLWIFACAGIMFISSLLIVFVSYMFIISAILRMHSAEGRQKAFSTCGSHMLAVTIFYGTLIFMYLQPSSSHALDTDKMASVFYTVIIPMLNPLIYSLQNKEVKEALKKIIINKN
How it was run: as §1

[6] = target: OR8U3 (Homo sapiens) (UniProt Q8NH85)
OR8U3 (Homo sapiens), sequence (Q8NH85 whole entry): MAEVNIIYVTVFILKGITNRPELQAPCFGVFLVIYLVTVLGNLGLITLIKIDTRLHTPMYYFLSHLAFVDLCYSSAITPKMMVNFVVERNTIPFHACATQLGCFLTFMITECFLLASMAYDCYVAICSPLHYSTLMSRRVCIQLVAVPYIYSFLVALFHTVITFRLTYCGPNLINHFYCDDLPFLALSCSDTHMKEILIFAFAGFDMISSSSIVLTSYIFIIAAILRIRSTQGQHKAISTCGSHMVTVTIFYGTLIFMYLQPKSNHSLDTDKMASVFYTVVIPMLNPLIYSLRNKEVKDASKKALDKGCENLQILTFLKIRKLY
How it was run: as §1

[7] = target: OR8U8 (Homo sapiens) (UniProt P0C7N1)
OR8U8 (Homo sapiens), sequence (P0C7N1 whole entry): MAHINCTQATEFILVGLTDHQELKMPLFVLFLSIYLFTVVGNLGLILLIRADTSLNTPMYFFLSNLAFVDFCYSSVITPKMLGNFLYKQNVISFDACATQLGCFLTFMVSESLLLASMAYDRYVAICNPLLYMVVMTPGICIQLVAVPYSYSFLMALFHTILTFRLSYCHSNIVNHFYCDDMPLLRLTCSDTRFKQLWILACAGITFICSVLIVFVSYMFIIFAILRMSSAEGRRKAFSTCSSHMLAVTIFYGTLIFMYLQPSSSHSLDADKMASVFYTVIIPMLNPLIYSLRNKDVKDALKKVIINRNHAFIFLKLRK
How it was run: as §1

[8] = system: OR8J3 E4V
OR8J3 E4V, sequence (as listed by the source): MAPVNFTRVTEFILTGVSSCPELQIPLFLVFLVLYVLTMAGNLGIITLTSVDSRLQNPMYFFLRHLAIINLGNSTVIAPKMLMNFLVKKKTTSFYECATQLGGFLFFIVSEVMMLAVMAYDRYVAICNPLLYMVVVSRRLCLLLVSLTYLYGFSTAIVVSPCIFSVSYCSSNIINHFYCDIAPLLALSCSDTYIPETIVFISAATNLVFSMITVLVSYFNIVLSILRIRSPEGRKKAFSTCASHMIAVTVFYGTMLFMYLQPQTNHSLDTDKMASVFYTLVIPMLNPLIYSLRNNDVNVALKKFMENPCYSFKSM
How it was run: as §1

[9] = system: OR8U8
How it was run: as §1
Target sequence in this assay (as listed by the source): as the sequence (P0C7N1 whole entry) above, with V109I, S112C counted along it

[10] = system: OR8U8; remark: listed apart in the source
How it was run: as §1
Target sequence in this assay (as listed by the source): as the sequence (P0C7N1 whole entry) above, with H20R, V109I, R165C counted along it

Measured: odorant receptor agonist call;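 note: active if original authors judged signal statistically different from baseline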

OR8K1 (Homo sapiens), sequence (Q8NGG5 whole entry): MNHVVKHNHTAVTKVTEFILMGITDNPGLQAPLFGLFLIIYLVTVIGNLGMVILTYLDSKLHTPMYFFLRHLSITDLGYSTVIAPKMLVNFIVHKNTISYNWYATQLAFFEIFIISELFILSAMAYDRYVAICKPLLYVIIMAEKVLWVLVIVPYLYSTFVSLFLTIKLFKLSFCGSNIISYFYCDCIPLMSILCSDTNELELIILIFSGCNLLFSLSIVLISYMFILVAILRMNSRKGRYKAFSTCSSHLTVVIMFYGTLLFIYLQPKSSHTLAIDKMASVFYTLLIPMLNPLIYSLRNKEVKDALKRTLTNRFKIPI

Cc1c([N+](=O)[O-])c(C)c([N+](=O)[O-])c(C(C)(C)C)c1[N+](=O)[O-]
not listed: [8] | [9] | [10]
inactive: all other assays above

C=CCOC(=O)Cc1ccccc1
not listed: [7]
inactive: all other assays above
